Assay results: ChEMBL document CHEMBL2396576, “Identification of 1,6-dihydropyrazolo[4,3-c]carbazoles and 3,6-dihydropyrazolo[3,4-c]carbazoles as new Pim kinase inhibitors” (Bioorg Med Chem, 2013)

Key:
[1] = target: T1, Serine/threonine-protein kinase pim-3 (Homo sapiens, UniProt Q86V86); experiment: Inhibition of human PIM3 using RSRHSSYPAGT as substrate after 30 mins
[2] = target: T2, Serine/threonine-protein kinase pim-1 (Homo sapiens, UniProt P11309); experiment: Inhibition of human PIM1 using RSRHSSYPAGT as substrate after 30 mins
Target sequence in this assay (P11309 whole entry): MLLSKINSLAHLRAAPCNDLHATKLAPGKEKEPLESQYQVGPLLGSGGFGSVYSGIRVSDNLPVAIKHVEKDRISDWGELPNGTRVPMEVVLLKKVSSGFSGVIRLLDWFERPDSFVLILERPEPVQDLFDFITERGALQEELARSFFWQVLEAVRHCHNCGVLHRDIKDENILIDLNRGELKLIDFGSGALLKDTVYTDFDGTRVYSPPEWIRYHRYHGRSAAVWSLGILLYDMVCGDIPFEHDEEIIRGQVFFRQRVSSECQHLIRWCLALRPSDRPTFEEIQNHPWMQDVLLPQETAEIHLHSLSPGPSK

[3] = target: T1, Serine/threonine-protein kinase pim-3; experiment: Inhibition of human PIM3 assessed as residual activity using RSRHSSYPAGT as substrate at 1 uM after 30 mins
LNCaP = experiment: Antiproliferative activity against human LNCAP cells assessed as cell growth inhibition at 10 uM after 72 hrs by MTS assay; type: functional; settings: read-out: GI
Procedure, shortened: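 LNCaP cells grown in RPMI 1640 with 10% FCS at 37 °C, 5% CO2, seeded at 5000 per well. After 24 h, compound in DMSO (1% final) added at 10 µM for 72 h; DMSO controls. Viable cells by MTS absorbance at 490 nm; percent proliferation inhibition.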

[4] = target: T1, Serine/threonine-protein kinase pim-3; experiment: Inhibition of human PIM3 assessed as residual activity using RSRHSSYPAGT as substrate at 10 uM after 30 mins
[5] = target: T2, Serine/threonine-protein kinase pim-1; experiment: Inhibition of human PIM1 assessed as residual activity using RSRHSSYPAGT as substrate at 10 uM after 30 mins
Target sequence in this assay (P11309 whole entry, looked up): as the sequence (P11309 whole entry) above

[6] = target: Serine/threonine-protein kinase pim-2 (Homo sapiens) (UniProt Q9P1W9); experiment: Inhibition of human PIM2 assessed as residual activity using RSRHSSYPAGT as substrate at 1 uM after 30 mins
[7] = target: Serine/threonine-protein kinase pim-2 (Homo sapiens) (UniProt Q9P1W9); experiment: Inhibition of human PIM2 assessed as residual activity using RSRHSSYPAGT as substrate at 10 uM after 30 mins
PC-3 [8] = experiment: Antiproliferative activity against human PC3 cells assessed as cell growth inhibition after 72 hrs by MTS assay; type: functional, cell-based; settings: PC-3, 72 h
PC-3 [9] = experiment: Antiproliferative activity against human PC3 cells assessed as cell growth inhibition at 10 uM after 72 hrs by MTS assay; type: functional; settings: PC-3, 72 h, read-out: GI
Procedure, shortened: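 PC3 cells kept in RPMI 1640 plus 10% FCS (37 °C, 5% CO2) and plated at 2500 per well. Compound added 24 h later at 10 µM in DMSO (1% final), 72 h exposure, vehicle controls. MTS read at 490 nm; percent inhibition of proliferation.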

[10] = target: T2, Serine/threonine-protein kinase pim-1; experiment: Inhibition of human PIM1 assessed as residual activity using RSRHSSYPAGT as substrate at 1 uM after 30 mins
Target sequence in this assay (P11309 whole entry, looked up): as the sequence (P11309 whole entry) above

Chain of Serine/threonine-protein kinase pim-2 (Homo sapiens) (Q9P1W9 whole entry, looked up): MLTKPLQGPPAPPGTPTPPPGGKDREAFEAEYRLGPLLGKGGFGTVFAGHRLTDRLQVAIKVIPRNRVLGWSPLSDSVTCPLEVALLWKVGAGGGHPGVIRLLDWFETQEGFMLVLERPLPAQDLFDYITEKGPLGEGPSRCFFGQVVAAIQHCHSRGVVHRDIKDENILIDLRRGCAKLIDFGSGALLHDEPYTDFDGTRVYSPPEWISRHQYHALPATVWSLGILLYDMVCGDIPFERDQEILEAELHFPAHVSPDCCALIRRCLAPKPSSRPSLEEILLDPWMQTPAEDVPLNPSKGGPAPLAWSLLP

Compound	IC50 [1]	IC50 [2]	Activity [3]	Activity [4]	Activity [5]	Activity [6]	Activity [7]	IC50 (PC-3 [8])	Activity [10]	inhibition of growth at 10 µM (LNCaP)	inhibition of growth at 10 µM (PC-3 [9])
COc1ccc2[nH]c3c([N+](=O)[O-])cc4[nH]ncc4c3c2c1			21%	11%	13%	54%	35%	2300 nM	29%	27%	74%
O=[N+]([O-])c1cc2[nH]ncc2c2c1[nH]c1ccc(Cl)cc12	230 nM	200 nM	26%	19%	39%	57%	54%		48%	0%	50%
COc1ccc2[nH]c3c(N)cc4cn[nH]c4c3c2c1	700 nM		46%	14%	43%	120%	70%		93%	8%	28%
Nc1cc2cn[nH]c2c2c1[nH]c1ccccc12			63%	20%	54%	116%	78%		98%	28%	31%
O=[N+]([O-])c1cc2n[nH]cc2c2c1[nH]c1ccccc12	100 nM	40 nM									
O=[N+]([O-])c1cc2cn[nH]c2c2c1[nH]c1ccccc12			22%	16%	26%	76%	46%		44%	45%	59%
COc1ccc2[nH]c3c([N+](=O)[O-])cc4cn[nH]c4c3c2c1			28%	23%	39%	77%	72%		41%	19%	29%
O=[N+]([O-])c1cc2[nH]ncc2c2c1[nH]c1ccccc12			28%	17%	15%	49%	38%	3000 nM	14%	38%	85%
COc1ccc2[nH]c3c([N+](=O)[O-])cc4c[nH]nc4c3c2c1	110 nM	220 nM									
COc1ccc2[nH]c3c(N)cc4n[nH]cc4c3c2c1	600 nM										

The next lines start with results.

IC50 [1]	IC50 [2]	Activity [3]	Activity [4]	Activity [5]	Activity [6]	Activity [7]	IC50 (PC-3 [8])	Activity [10]	Compound	inhibition of growth at 10 µM (LNCaP)	inhibition of growth at 10 µM (PC-3 [9])
110 nM	150 nM								COc1ccc2[nH]c3c([N+](=O)[O-])cc4n[nH]cc4c3c2c1		
110 nM	1100 nM	28%	7%	8%	107%	34%		45%	Nc1cc2[nH]ncc2c2c1[nH]c1ccc(Cl)cc12	27%	45%
		51%	16%	23%	123%	54%		70%	COc1ccc2[nH]c3c(N)cc4[nH]ncc4c3c2c1	39%	46%
		55%	14%	29%	115%	79%		85%	Nc1cc2cn[nH]c2c2c1[nH]c1ccc(Cl)cc12	35%	43%
		66%	20%	16%	96%	71%		61%	Nc1cc2[nH]ncc2c2c1[nH]c1ccccc12	56%	56%
90 nM		50%	38%	60%	90%	93%		69%	O=[N+]([O-])c1cc2cn[nH]c2c2c1[nH]c1ccc(Cl)cc12	28%	51%
210 nM	400 nM								O=[N+]([O-])c1cc2c[nH]nc2c2c1[nH]c1ccccc12		
